E-selectin induc: induces E-selectin expression in human endothelial cells; P16581; HUVEC E-selectin immunofluorescence imaging; normalized: neutral wells 0, TNF-alpha wells 100; activation, % at 7.58 µM; hit rate 0.37% among 260,000; AID 686992;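 active means mean E-selectin-positive cell signal at least 10% of the positive control, reached in at least 60% of replicates, without over 20% cell loss; inconclusive means no rule given, readout overlaps actives, possibly toxicity-flagged; inactive means the rest, including those meeting only one limit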
Target sequence (P16581 whole entry, looked up): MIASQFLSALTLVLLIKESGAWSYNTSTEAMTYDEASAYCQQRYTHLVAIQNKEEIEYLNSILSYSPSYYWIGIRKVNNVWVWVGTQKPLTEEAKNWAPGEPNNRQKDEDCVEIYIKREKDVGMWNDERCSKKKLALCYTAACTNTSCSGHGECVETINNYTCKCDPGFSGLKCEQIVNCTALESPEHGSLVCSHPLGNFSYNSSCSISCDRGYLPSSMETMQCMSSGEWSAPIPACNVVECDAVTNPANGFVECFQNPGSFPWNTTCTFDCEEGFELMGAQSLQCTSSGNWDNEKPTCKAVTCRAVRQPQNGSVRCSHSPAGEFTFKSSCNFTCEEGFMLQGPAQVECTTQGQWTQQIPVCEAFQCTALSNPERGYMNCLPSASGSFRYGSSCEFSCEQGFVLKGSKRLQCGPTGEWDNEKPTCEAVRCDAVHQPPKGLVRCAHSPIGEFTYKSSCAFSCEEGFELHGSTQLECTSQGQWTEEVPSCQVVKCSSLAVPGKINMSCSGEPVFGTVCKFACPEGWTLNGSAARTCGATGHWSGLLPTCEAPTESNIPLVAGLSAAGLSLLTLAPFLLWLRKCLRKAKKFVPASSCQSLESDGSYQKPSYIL
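material = human umbilical vein endothelial cells (HUVEC), E-selectin induction | quantity = 3,000 cells/well | medium = EGM-2 growth medium on 0.1% gelatin-coated wells | technique = immunofluorescence imaging | read-out basis = % PE-positive cells | control set = TNF-alpha positive control, DMSO neutral control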
DENV2 CPE: protects cells from dengue virus 2 cytopathic effect; hit rate 1.7% among 350,000; DENV2-infected cells, cytopathic effect rescue, plate reader; CPE inhibition, % at 9.99 µM; AID 651640; in the data active means CPE inhibition above about 20%, passing the limit was not always enough; inconclusive means no clear call, values can overlap the other calls; tested in BHK-21 cells
SIRT5 block: blocks human SIRT5 desuccinylation of peptide | Q9NXA8 | hit rate 1.1% among 330,000 | inhibition, % at 15 µM | Purified SirT5, succinyl-peptide AMC, trypsin-coupled fluorescence; in the data active means inhibition above about 15%; inconclusive means no clear call, values can overlap the other calls
Hits are given with their value; 0 = inactive; ? = inconclusive; - = not tested or not shown; ! = not confirmed by another sample. Only some compounds are listed: those with a hit (about 2.8% of all), similar ones and a draw of the others.

SMILES	E-selectin induc	DENV2 CPE	SIRT5 block
CCOC(=O)C1(Cc2ccccc2C)CCCN(C(=O)c2cc(C3CC3)[nH]n2)C1 (stereo not drawn)	0	26	0
C[C@H](CO)N1C[C@H](C)[C@@H](CN(C)C(=O)Nc2cccc3ccccc23)Oc2ccc(NC(=O)C3CC3)cc2C1=O	0	0	0
C[C@@H]1CN([C@@H](C)CO)C(=O)c2cc(-c3ccccc3)cnc2O[C@@H]1CN(C)C(=O)c1cccnc1	0	0	0
O=C(C1CC1)N1C[C@@H]2[C@H](c3ccccc31)[C@@H](CO)N2C(=O)c1ccccc1	0	0	0
Cc1ccc(S(=O)(=O)N(C)C[C@H]2OCCCC[C@@H](C)Oc3ccc(NS(=O)(=O)c4ccccc4)cc3C(=O)N([C@@H](C)CO)C[C@@H]2C)cc1	0	0	19
C[C@@H]1CCCCO[C@@H](CN(C)S(=O)(=O)c2ccc(F)cc2)[C@@H](C)CN([C@H](C)CO)C(=O)c2cc(NC(=O)Nc3ccc(C(F)(F)F)cc3)ccc2O1	-	87.6	0
C[C@H](CO)N1C[C@H](C)[C@H](CN(C)C(=O)NC2CCCC2)Oc2cc(C#Cc3ccc(F)cc3)ccc2S1(=O)=O	0	0	0
COc1cccc(NC(=O)N(C)C[C@@H]2OCc3cn(nn3)CCCC(=O)N([C@H](C)CO)C[C@H]2C)c1	0	38!	23!
COc1ccc(-c2cc(N3C(=O)Nc4ccccc4N3O)n[nH]2)cc1OC	-	38	-
COC(=O)c1ccc(-c2noc(CN3CCCC(CNC(C)=O)C3)n2)cc1 (stereo not drawn)	0	0	34.9
C[C@@H]1CN([C@H](C)CO)S(=O)(=O)c2ccc(-c3ccccc3)cc2O[C@@H]1CN(C)C(=O)Cc1ccccc1	0	0	0
O=C(CN1CCOCC1)NCC[C@@H]1CC[C@@H](NS(=O)(=O)c2ccc(Cl)cc2)[C@H](CO)O1	0	0	0
CC(C)NC(=O)N1[C@H](CO)[C@@H](c2ccccc2)C12CN(C(=O)Cc1cccnc1)C2	0	31	0
C[C@@H]1CCCCO[C@@H](CN(C)C(=O)Nc2ccc(C(F)(F)F)cc2)[C@H](C)CN([C@@H](C)CO)C(=O)c2cc(NC(=O)Nc3ccc(F)cc3)ccc2O1	0	0	0
CC(C)NC(=O)Nc1ccc2c(c1)C(=O)N([C@@H](C)CO)C[C@H](C)[C@@H](CN(C)Cc1ccc(C(F)(F)F)cc1)O2	89.1	0	0
CC(O)CC(C(=O)NNc1ccccc1)C(=O)NNc1ccccc1 (stereo not drawn)	-	-	0
Cc1ccc(S(=O)(=O)N2[C@@H](c3ccccc3)C(C(=O)O)=CC[C@H]2c2ccc(Cl)cc2)cc1	0	0	26
COc1ccc(S(=O)(=O)N(C)C[C@@H]2Oc3ccc(NC(=O)Nc4ccc5c(c4)OCO5)cc3CC(=O)N([C@H](C)CO)C[C@H]2C)cc1	0	0	0
C[C@H](CO)N1C[C@H](C)[C@H](CN(C)Cc2ccc3c(c2)OCO3)OCCCC[C@H](C)Oc2ccc(NS(C)(=O)=O)cc2C1=O	0	-	0
C[C@H](CO)N1C[C@H](C)[C@@H](CN(C)CC2CCCCC2)Oc2c(NC(=O)C3CC3)cccc2C1=O	0	0	0
COCC(=O)N1CC2(C1)CN(Cc1cc(F)ccc1F)[C@H](CO)c1c2c2ccc(OC)cc2n1C	0	0	0
COc1cccc(C2=CC(=O)CC(C)(C)C2)c1	0	0	0
C[C@@H]1CN([C@H](C)CO)C(=O)CCCn2nncc2CO[C@@H]1CN(C)Cc1ccc(C(=O)O)cc1	0	0	0
O=C(COc1ccc(-n2ccnc2)cc1)Nc1cccc(F)c1	-	0	0
CN1C(=O)c2cc(NC(=O)c3cc(F)cc(F)c3)ccc2OC[C@H]2O[C@@H](CC(=O)O)CC[C@@H]21	0	0	0
SMILES	E-selectin induc	DENV2 CPE	SIRT5 block
CCCS(=O)(=O)c1c(S(=O)(=O)CCC)c2ccc(C(N)=O)cn2c1C(=O)c1ccc(F)cc1	-	0	0
COC(=O)[C@]12CCCCC=C1N(CCC1=CCCCC1)C(=O)[C@H](CC(=O)NCc1ccc(OC)c(OC)c1)C2	0	0	0
C[C@@H]1CCCCO[C@@H](CN(C)C(=O)Nc2ccc(F)cc2)[C@H](C)CN([C@H](C)CO)C(=O)c2cc(NS(=O)(=O)c3ccc(F)cc3)ccc2O1	0	0	-
CCOc1ccc(C(=O)NN2CCOCC2)cc1	0	154	0
CC(=O)N(C)C[C@@H]1Oc2ncc(-c3ccccc3C)cc2C(=O)N([C@H](C)CO)C[C@H]1C	0	?	32.3
C[C@@H]1CN([C@@H](C)CO)C(=O)c2cc(/C=C/c3ccccc3)cnc2O[C@@H]1CN(C)Cc1cncnc1	0	0	0
Nc1nc(-c2ccc(C(=O)O)cc2)cs1	-	0	38.3
CC(C)CC(=O)N1CCN(Cc2ccccc2[N+](=O)[O-])CC1	-	0	32
COc1cccc(-c2cnc3c(c2)C(=O)N([C@@H](C)CO)C[C@H](C)[C@H](CN(C)Cc2ccncc2)O3)c1	0	0	0
COc1ccc(OC)c(C2C(C(=O)Nc3ccccc3OC)=C(C)Nc3nc(CCCO)nn32)c1 (stereo not drawn)	0	0	0
CN(C)CCCNC(=O)[C@@H]1[C@@H](CO)[C@@H]2Cn3c(ccc(-c4ccccc4)c3=O)[C@H]1N2C(=O)CC1CC1	0	0	0
NCc1csc(NC(=O)Nc2cccc(Cl)c2)n1	0	25	-
CN(C)CCCNC(=O)C[C@H]1C=C[C@H](NS(=O)(=O)c2ccccc2)[C@@H](CO)O1	0	0	0
COc1cc(/C=N/NC(=O)c2nc(-c3ccccc3)n(-c3ccccc3)n2)ccc1O	0	-	-
CO[C@@H]1CN(C)C(=O)c2ccc(NC(=O)c3ccccc3F)cc2OC[C@H](C)N(C)C[C@H]1C	0	-	-
CN(C)Cc1cn(CC[C@H]2CC[C@@H](NS(=O)(=O)c3ccccc3)[C@@H](CO)O2)nn1	0	0	0
C[C@H]1CN([C@@H](C)CO)C(=O)Cc2cc(NC(=O)CCCCCC(=O)Nc3ccccc3N)ccc2O[C@@H]1CN(C)Cc1ccc(Cl)c(Cl)c1	0	0	-
C[C@@H]1CN([C@H](C)CO)S(=O)(=O)c2ccc(C3=CCCCC3)cc2O[C@@H]1CN(C)C(=O)C1CCC1	0	0	0
CCc1ccc(Nc2cnn(C34CC5CC(CC(CC(=O)O)(C5)C3)C4)c(=O)c2Cl)cc1	-	0	0
CC(/C=N/NC(=O)c1c(Br)cnn1C)=C\c1ccccc1	0	-	-
COc1ccc(CN(C)C[C@H]2OCCCC[C@@H](C)Oc3ccc(NC(=O)NC4CCCCC4)cc3C(=O)N([C@H](C)CO)C[C@@H]2C)cc1	0	0	0
CC(C)NC(=O)N[C@H]1CC[C@H](CCNC(=O)C2CCCC2)O[C@H]1CO	0	0	0
CC1=NC(C)(C)Cc2c(C)cccc21	72	0	0
COc1ccc(CC(=O)Nc2cccc(C(C)=O)c2)cc1S(=O)(=O)N1CCOCC1	0	?	0
COCC(=O)N1CCC2(CC1)CN(C(=O)NC1CCCC1)[C@H](CO)c1c2c2ccc(OC)cc2n1C	0	0	0
O=C(COc1cccc2ccccc12)N1CCN(c2ccccn2)CC1	-	0	18
COC(=O)c1cc(OC)c(OC)cc1NC(=O)c1cc(OC)cc(OC)c1	-	-	16
CC=Cc1ccc2n(c1=O)C[C@@H]1[C@@H](CO)[C@H](C(=O)NC3Cc4ccccc4C3)N(CC3CC3)[C@H]21 (mixture of isomers)	0	75	0
Cc1ccc(CNC(=O)CSCc2ccccc2)cc1	-	0	0
CN(CCC#N)C(=O)c1cc2c(s1)-c1ccccc1SC2	0	0	0

High-throughput results: PubChem, Broad Institute
